According to ChEMBL document CHEMBL4270546, “A novel Anti-Cancer Stem Cells compound optimized from the natural symplostatin 4 scaffold inhibits Wnt/β-catenin signaling pathway” (Eur J Med Chem, 2018):
Activity calls are given as the source filed them. The calls are words filed in the database; no cut-off is given here.

Legend:
[1] = species: Homo sapiens; assay: Inhibition of Wnt/beta-catenin signaling pathway (unknown origin) expressed in human 293T cells assessed as inhibition of TCF/LEF activity up to 100 uM after 48 hrs by luciferase reporter gene assay; format: cell-based
In short: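 293T cells transfected with a TCF/LEF reporter plasmid were treated with compound at different concentrations for 48 h. Luciferase activity was measured and normalized to Renilla luciferase activity.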

[2] = test system: 4T1; assay: Antiproliferative activity against mouse 4T1 cells after 48 hrs by MTT assay; format: functional, cell-based; conditions: 4T1, 48 h
[3] = test system: B16-F10; assay: Antiproliferative activity against mouse B16F10 cells after 48 hrs by MTT assay; format: functional, cell-based; conditions: B16-F10, 48 h
[4] = test system: A549; assay: Antiproliferative activity against human A549 cells after 48 hrs by MTT assay; format: functional, cell-based; conditions: A549, 48 h
[5] = test system: A-375; assay: Inhibition of colony formation in human A375 cells at 0.125 to 0.25 uM after 7 days by crystal violet staining based assay; format: functional, cell-based
In short: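 Clonogenic long-term growth assay: A375 or B16F10 cells grown under continuous compound exposure for 7 days, then colonies quantified; mean ± sd, n = 3, two-way ANOVA.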

[6] = test system: A-375; assay: Induction of apoptosis in human A375 cells assessed as live cells at 1 uM after 48 hrs by Annexin V-FITC/propidium iodide staining based flow cytometry (reference value: 93.6%); format: functional
[7] = test system: A-375; assay: Induction of apoptosis in human A375 cells assessed as early apoptotic cells at 1 uM after 48 hrs by Annexin V-FITC/propidium iodide staining based flow cytometry (reference value: 1.13%); format: functional
[8] = test system: A-375; assay: Induction of apoptosis in human A375 cells assessed as live cells at 2 uM after 48 hrs by Annexin V-FITC/propidium iodide staining based flow cytometry (reference value: 93.6%); format: functional
[9] = test system: A-375; assay: Induction of apoptosis in human A375 cells assessed as early apoptotic cells at 2 uM after 48 hrs by Annexin V-FITC/propidium iodide staining based flow cytometry (reference value: 1.13%); format: functional
[10] = test system: A-375; assay: Induction of apoptosis in human A375 cells assessed as necrotic cells at 2 uM after 48 hrs by Annexin V-FITC/propidium iodide staining based flow cytometry (reference value: 2.39%); format: functional
[11] = test system: B16-F10; assay: Induction of apoptosis in mouse B16F10 cells assessed as live cells at 1 uM after 48 hrs by Annexin V-FITC/propidium iodide staining based flow cytometry (reference value: 97.6%); format: functional
[12] = test system: B16-F10; assay: Induction of apoptosis in mouse B16F10 cells assessed as late apoptotic cells at 1 uM after 48 hrs by Annexin V-FITC/propidium iodide staining based flow cytometry (reference value: 0.303%); format: functional
[13] = test system: B16-F10; assay: Induction of apoptosis in mouse B16F10 cells assessed as live cells at 2 uM after 48 hrs by Annexin V-FITC/propidium iodide staining based flow cytometry (reference value: 97.6%); format: functional
[14] = test system: B16-F10; assay: Induction of apoptosis in mouse B16F10 cells assessed as necrotic cells at 2 uM after 48 hrs by Annexin V-FITC/propidium iodide staining based flow cytometry (reference value: 1.86%); format: functional
[15] = test system: A-375; assay: Induction of apoptosis in human A375 cells after 48 hrs by Annexin V-FITC/propidium iodide staining based flow cytometry; format: functional, cell-based
[16] = test system: A-375; assay: Induction of apoptosis in human A375 cells assessed as upregulation of activated caspase-3 protein expression at 0.5 to 4 uM after 48 hrs by Western blot analysis; format: functional, cell-based
In short: (§1)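 Cells treated with compound at different concentrations (0.5-4 μM) for 48 h. Lysates probed by Western blot for cleaved PARP, active caspase-3, Bax and p53.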

[17] = test system: B16-F10; assay: Induction of apoptosis in mouse B16F10 cells assessed as upregulation of activated caspase-3 protein expression at 0.5 to 4 uM after 48 hrs by Western blot analysis; format: functional, cell-based; in short: as §1
[18] = test system: B16-F10; assay: Antimigratory activity against mouse B16F10 cells at 0.25 uM after 24 to 48 hrs by wound healing assay; format: functional, cell-based
In short: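 Wound-healing scratch assay on cells treated with or without compound (0.25 μM). Images recorded at 0, 24 and 48 h, and migration distance quantified. Mean ± sd, n = 3, two-way ANOVA.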

[19] = test system: B16-F10; assay: Antimigratory activity against mouse B16F10 cells at 0.25 uM after 24 hrs by transwell migration assay; format: functional, cell-based
In short: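 Cells seeded in the upper chamber of a transwell and incubated with compound (0.25 μM) for 24 h. Cells migrated to the lower chamber were imaged and counted against an untreated control. Mean ± sd, n = 3, two-way ANOVA.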

[20] = test system: A-375; assay: Anti-invasive activity against human A375 cells at 0.25 uM after 24 hrs by matrigel invasion assay; format: functional, cell-based
In short: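 Cells seeded in the upper chamber of a transwell with a Matrigel-precoated filter, incubated with compound (0.25 μM) for 24 h. Invaded cells imaged and counted against an untreated control. Mean ± sd, n = 3, two-way ANOVA.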

[21] = test system: A-375; assay: Inhibition of tumor sphere formation ability of human A375 cells at 0.25 to 0.5 uM pretreated for 48 hrs followed by cell culture for 7 days; format: functional, cell-based
In short: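 A375 or B16F10 cells pretreated with or without compound for 48 h, collected and replated on ultra-low attachment surfaces; after 7 days of culture, sphere number and size scored; mean ± sd, n = 3, two-way ANOVA.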

[22] = test system: A-375; assay: Inhibition of ALDH+ subpopulation of human A375 cells assessed as ALDH+ cells at 0.5 after 48 hrs by flow cytometry (reference value: 25.7%); format: functional; design: scale not given: the % may be the effect or the level left
[23] = test system: B16-F10; assay: Inhibition of ALDH+ subpopulation of mouse B16F10 cells assessed as ALDH+ cells at 0.25 after 48 hrs by flow cytometry (reference value: 26.7%); format: functional; design: scale not given: the % may be the effect or the level left
[24] = test system: B16-F10; assay: Inhibition of ALDH+ subpopulation of mouse B16F10 cells assessed as ALDH+ cells at 0.5 after 48 hrs by flow cytometry (reference value: 26.7%); format: functional; design: scale not given: the % may be the effect or the level left
[25] = test system: A-375; assay: Inhibition of CD133+ sub-population of human A375 cells assessed as CD133+ cells at 0.25 after 48 hrs by flow cytometry (reference value: 4.54%); format: functional; design: scale not given: the % may be the effect or the level left
[26] = test system: B16-F10; assay: Inhibition of CD133+ sub-population of mouse B16F10 cells assessed as CD133+ cells at 0.5 after 48 hrs by flow cytometry (reference value: 7.23%); format: functional; design: scale not given: the % may be the effect or the level left
[27] = species: Homo sapiens; assay: Inhibition of Wnt/beta-catenin signaling pathway in human A375 cells assessed as reduction in STAT3 phosphorylation after 48 hrs by Western blot analysis; format: cell-based
In short: (§2)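 A375 cells exposed to compound at several concentrations for 48 h; lysates immunoblotted for STAT3, p-STAT3, β-catenin and c-Myc.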

[28] = species: Homo sapiens; assay: Inhibition of Wnt/beta-catenin signaling pathway in human A375 cells assessed as reduction in c-Myc protein expression after 48 hrs by Western blot analysis; format: cell-based; in short: as §2
[29] = test system: B16-F10; assay: Antitumor activity against mouse B16F10 cells implanted in C57BL/6J mouse assessed as tumor growth inhibition at 15 mg/kg/day, ip measured after 24 days; format: functional, organism-based
In short: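 C57BL/6J mice injected subcutaneously with B16F10 cells and treated with vehicle or compound. Tumor volume and body weight followed, and tumors dissected and weighed on day 24. Mean ± sd, n = 5, two-way ANOVA.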

[30] = test system: A-375; assay: Induction of apoptosis in human A375 cells assessed as upregulation of p53 expression after 48 hrs by Western blot analysis

IC50 [2]: 0.946 µM
IC50 [3]: 0.522 µM
IC50 [4]: 4.66 µM
SMILES: CC[C@H](C)[C@H](NC(=O)OCc1ccccc1)C(=O)N[C@@H](CC(C)C)C(=O)N[C@@H](CC(C)C)C(=O)N[C@@H](C)/C=C/C(=O)N1C(=O)C=C(OC)[C@@H]1C(C)C
inhibition [1]: Active
inhibition [5]: Active
Activity [6]: 97.9%
Activity [7]: 3.49%
Activity [8]: 79.3%
Activity [9]: 9.68%
Activity [10]: 2.87%
Activity [11]: 85%
Activity [12]: 4.05%
Activity [13]: 31.5%
Activity [14]: 3.92%
Activity [15]: Dose-dependent effect
Activity [16]: Active
Activity [17]: Active
Activity [18]: Active
Activity [19]: Active
Activity [20]: Active
inhibition [21]: Active
Activity [22]: 8.81%
Activity [23]: 17.6%
Activity [24]: 11.8%
Activity [25]: 1.25%
Activity [26]: 1.7%
inhibition [27]: Dose-dependent effect
inhibition [28]: Dose-dependent effect
TGI [29]: Active
p53 upregulation [30]: Dose-dependent effect
